{
  "source": "ChEMBL document CHEMBL2034825",
  "about": "“Chemical syntheses and in vitro antibacterial activity of two desferrioxamine B-ciprofloxacin conjugates with potential esterase and phosphatase triggered drug release linkers” (2012)",
  "key": {"[1]": {"test_system": "Pseudomonas aeruginosa", "experiment": "Antibacterial activity against Pseudomonas aeruginosa K799/61 assessed as unclear inhibition zone at 50 uL of 0.2 mM solution of compound dissolved in 1:9 DMSO/MeOH measured after 24 hrs by agar well diffusion method", "type": "functional", "procedure,_shortened": "(§1)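 Agar well diffusion. 50 µL of a 0.2 mM solution in 1:9 DMSO/MeOH was filled into 9 mm wells in nutrient agar or Mueller Hinton II agar. Plates were incubated 24 h at 37 °C before inhibition zones were read. Zones were scored as partially clear (p, colonies in zone) or unclear (P, many colonies in zone).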"}, "[2]": {"test_system": "Staphylococcus aureus", "experiment": "Antibacterial activity against Staphylococcus aureus SG 511 at 50 uL of 0.2 mM solution of compound dissolved in 1:9 DMSO/MeOH measured after 24 hrs by agar well diffusion method", "type": "functional", "procedure,_shortened": "as §1"}, "[3]": {"test_system": "Micrococcus luteus", "experiment": "Antibacterial activity against Micrococcus luteus ATCC 10240 at 50 uL of 0.2 mM solution of compound dissolved in 1:9 DMSO/MeOH measured after 24 hrs by agar well diffusion method", "type": "functional", "procedure,_shortened": "as §1"}, "[4]": {"test_system": "Escherichia coli", "experiment": "Antibacterial activity against Escherichia coli X580 at 50 uL of 0.2 mM solution of compound dissolved in 1:9 DMSO/MeOH measured after 24 hrs by agar well diffusion method", "type": "functional", "procedure,_shortened": "as §1"}, "[5]": {"test_system": "Escherichia coli", "experiment": "Antibacterial activity against Escherichia coli X580 assessed as partially clear inhibition zone at 50 uL of 0.2 mM solution of compound dissolved in 1:9 DMSO/MeOH measured after 24 hrs by agar well diffusion method", "type": "functional", "procedure,_shortened": "as §1"}, "[6]": {"test_system": "Pseudomonas aeruginosa", "experiment": "Antibacterial activity against wild type Pseudomonas aeruginosa K799 at 50 uL of 0.2 mM solution of compound dissolved in 1:9 DMSO/MeOH measured after 24 hrs by agar well diffusion method", "type": "functional", "procedure,_shortened": "as §1"}, "[7]": {"test_system": "Bacillus subtilis", "experiment": "Antibacterial activity against Bacillus subtilis ATCC 6633 at 50 uL of 0.2 mM solution of compound dissolved in 1:9 DMSO/MeOH measured after 24 hrs by agar well diffusion method", "type": "functional", "procedure,_shortened": "as §1"}, "[8]": {"test_system": "Staphylococcus aureus", "experiment": "Antibacterial activity against Staphylococcus aureus ATCC 29213 by broth microdilution method", "type": "functional", "procedure,_shortened": "(§2)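 MIC90 (µM) by broth microdilution in Mueller-Hinton broth No.2 (MHII) following CLSI guidelines. End point read visually. Each compound tested in triplicate.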"}, "[9]": {"test_system": "Pseudomonas aeruginosa", "experiment": "Antibacterial activity against Pseudomonas aeruginosa K799/61 assessed as partially clear inhibition zone at 50 uL of 0.2 mM solution of compound dissolved in 1:9 DMSO/MeOH measured after 24 hrs by agar well diffusion method", "type": "functional", "procedure,_shortened": "as §1"}, "[10]": {"test_system": "Acinetobacter baumannii", "experiment": "Antibacterial activity against Acinetobacter baumannii ATCC 17961 by broth microdilution method", "type": "functional", "procedure,_shortened": "as §2"}, "[11]": {"test_system": "Klebsiella pneumoniae", "experiment": "Antibacterial activity against Klebsiella pneumoniae ATCC 700603 by broth microdilution method", "type": "functional", "procedure,_shortened": "as §2"}, "[12]": {"test_system": "Pseudomonas aeruginosa", "experiment": "Antibacterial activity against Pseudomonas aeruginosa K799/61 at 50 uL of 0.2 mM solution of compound dissolved in 1:9 DMSO/MeOH measured after 24 hrs by agar well diffusion method", "type": "functional", "procedure,_shortened": "as §1"}, "[13]": {"test_system": "Pseudomonas aeruginosa", "experiment": "Antibacterial activity against Pseudomonas aeruginosa ATCC 27853 by broth microdilution method", "type": "functional", "procedure,_shortened": "as §2"}, "[14]": {"test_system": "Escherichia coli", "experiment": "Antibacterial activity against Escherichia coli ATCC 25922 by broth microdilution method", "type": "functional", "procedure,_shortened": "as §2"}, "[15]": {"test_system": "Enterococcus faecium", "experiment": "Antibacterial activity against Enterococcus faecium NCTC 7171 by broth microdilution method", "type": "functional", "procedure,_shortened": "as §2"}, "[16]": {"test_system": "Klebsiella aerogenes", "experiment": "Antibacterial activity against Enterobacter aerogenes ATCC 35029 by broth microdilution method", "type": "functional", "procedure,_shortened": "as §2"}, "[17]": {"test_system": "Pseudomonas aeruginosa", "experiment": "microbe, parasite or virus in culture", "details": "K799/61, 24 h, read-out: DIZ"}, "[18]": {"test_system": "Escherichia coli", "experiment": "Antibacterial activity against Escherichia coli X580 at 0.33 ug/mL after 24 hrs by agar well diffusion method", "details": "X580, 24 h, read-out: DIZ"}, "[19]": {"test_system": "Staphylococcus aureus", "experiment": "microbe, parasite or virus in culture", "details": "SG 511, 24 h, read-out: DIZ"}, "[20]": {"test_system": "Pseudomonas aeruginosa", "experiment": "microbe, parasite or virus in culture", "details": "K799/61, 24 h, read-out: DIZ", "remark": "listed apart in the source"}, "[21]": {"test_system": "Bacillus subtilis", "experiment": "microbe, parasite or virus in culture", "details": "ATCC 6633, 24 h, read-out: DIZ"}, "[22]": {"test_system": "Micrococcus luteus", "experiment": "Antibacterial activity against Micrococcus luteus ATCC 10240 assessed as unclear inhibition zone at 5 ug/mL after 24 hrs by agar well diffusion method", "type": "functional", "details": "ATCC 10240, 24 h, read-out: DIZ", "procedure,_shortened": "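Agar well diffusion with ciprofloxacin dissolved in H2O, tested at 5, 1.66 or […]. Solution was loaded into 9 mm wells in nutrient agar or Mueller Hinton II agar. Inhibition zones were read after 24 h at 37 °C. A zone was scored as P when unclear, with many colonies inside.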"}, "[23]": {"test_system": "Pseudomonas aeruginosa", "experiment": "microbe, parasite or virus in culture", "details": "K799, 24 h, read-out: DIZ"}},
  "data": [
    {"smiles": "CC(=O)N(O)CCCCCNC(=O)CCC(=O)N(O)CCCCCNC(=O)CCC(=O)N(O)CCCCCNC(=O)CCC(=O)N1CCN(c2cc3c(cc2F)c(=O)c(C(=O)O)cn3C2CC2)CC1", "values": [
      {"measurement": "diameter of the inhibition zone (DIZ)", "setting": "[1]", "value": 26, "unit": "mm"},
      {"measurement": "diameter of the inhibition zone (DIZ)", "setting": "[2]", "value": 18, "unit": "mm"},
      {"measurement": "diameter of the inhibition zone (DIZ)", "setting": "[3]", "value": 0, "unit": "mm"},
      {"measurement": "diameter of the inhibition zone (DIZ)", "setting": "[4]", "value": 30, "unit": "mm"},
      {"measurement": "diameter of the inhibition zone (DIZ)", "setting": "[5]", "value": 33, "unit": "mm"},
      {"measurement": "diameter of the inhibition zone (DIZ)", "setting": "[6]", "value": 0, "unit": "mm"},
      {"measurement": "diameter of the inhibition zone (DIZ)", "setting": "[7]", "value": 21, "unit": "mm"}
    ]},
    {"smiles": "CC(=O)N(O)CCCCCNC(=O)CCC(=O)N(O)CCCCCNC(=O)CCC(=O)N(O)CCCCCNC(=O)CCC(=O)Oc1cc(C)cc(C)c1C(C)(C)CC(=O)N1CCN(c2cc3c(cc2F)c(=O)c(C(=O)O)cn3C2CC2)CC1", "values": [
      {"measurement": "MIC90", "setting": "[8]", "value": 32, "unit": "µM"},
      {"measurement": "diameter of the inhibition zone (DIZ)", "setting": "[2]", "value": 16, "unit": "mm"},
      {"measurement": "diameter of the inhibition zone (DIZ)", "setting": "[3]", "value": 0, "unit": "mm"},
      {"measurement": "diameter of the inhibition zone (DIZ)", "setting": "[9]", "value": 37, "unit": "mm"},
      {"measurement": "diameter of the inhibition zone (DIZ)", "setting": "[4]", "value": 29, "unit": "mm"},
      {"measurement": "MIC90", "setting": "[10]", "value": 8, "unit": "µM"},
      {"measurement": "MIC90", "setting": "[11]", "value": 16, "unit": "µM"},
      {"measurement": "diameter of the inhibition zone (DIZ)", "setting": "[12]", "value": 27, "unit": "mm"},
      {"measurement": "diameter of the inhibition zone (DIZ)", "setting": "[6]", "value": 26, "unit": "mm"},
      {"measurement": "diameter of the inhibition zone (DIZ)", "setting": "[7]", "value": 26, "unit": "mm"},
      {"measurement": "MIC90", "setting": "[13]", "value": 8, "unit": "µM"},
      {"measurement": "MIC90", "setting": "[14]", "value": 1, "unit": "µM"},
      {"measurement": "MIC90", "setting": "[15]", "value": "> 128", "unit": "µM"},
      {"measurement": "MIC90", "setting": "[16]", "value": 1, "unit": "µM"}
    ]},
    {"smiles": "CC(=O)N(O)CCCCCNC(=O)CCC(=O)N(O)CCCCCNC(=O)CCC(=O)N(O)CCCCCNC(=O)CCC(=O)Oc1c(C)cc(OP(=O)(O)O)c(C(C)(C)CC(=O)N2CCN(c3cc4c(cc3F)c(=O)c(C(=O)O)cn4C3CC3)CC2)c1C", "values": [
      {"measurement": "diameter of the inhibition zone (DIZ)", "setting": "[2]", "value": 0, "unit": "mm"},
      {"measurement": "diameter of the inhibition zone (DIZ)", "setting": "[3]", "value": 0, "unit": "mm"},
      {"measurement": "diameter of the inhibition zone (DIZ)", "setting": "[4]", "value": 21, "unit": "mm"},
      {"measurement": "diameter of the inhibition zone (DIZ)", "setting": "[12]", "value": 0, "unit": "mm"},
      {"measurement": "diameter of the inhibition zone (DIZ)", "setting": "[6]", "value": 0, "unit": "mm"},
      {"measurement": "diameter of the inhibition zone (DIZ)", "setting": "[7]", "value": 0, "unit": "mm"}
    ]},
    {"smiles": "O=C(O)c1cn(C2CC2)c2cc(N3CCNCC3)c(F)cc2c1=O", "note": "[CIPROFLOXACIN]", "values": [
      {"measurement": "zone of inhibition at 1.66 µg/mL", "setting": "[17]", "value": 24, "unit": "mm"},
      {"measurement": "zone of inhibition at 0.33 µg/mL", "setting": "[18]", "value": 31, "unit": "mm"},
      {"measurement": "zone of inhibition at 5 µg/mL", "setting": "[19]", "value": 28, "unit": "mm"},
      {"measurement": "zone of inhibition at 1.66 µg/mL", "setting": "[20]", "value": 32, "unit": "mm"},
      {"measurement": "zone of inhibition at 1.66 µg/mL", "setting": "[21]", "value": 28, "unit": "mm"},
      {"measurement": "MIC90", "setting": "[10]", "value": 0.25, "unit": "µM"},
      {"measurement": "MIC90", "setting": "[11]", "value": 0.25, "unit": "µM"},
      {"measurement": "zone of inhibition at 5 µg/mL", "setting": "[22]", "value": 12, "unit": "mm"},
      {"measurement": "MIC90", "setting": "[13]", "value": 0.25, "unit": "µM"},
      {"measurement": "MIC90", "setting": "[14]", "value": "< 0.015", "unit": "µM"},
      {"measurement": "MIC90", "setting": "[15]", "value": 8, "unit": "µM"},
      {"measurement": "MIC90", "setting": "[16]", "value": "< 0.015", "unit": "µM"},
      {"measurement": "zone of inhibition at 1.66 µg/mL", "setting": "[23]", "value": 21, "unit": "mm"}
    ]}
  ]
}
